# This is a sample that favours compounds with a hit; in the whole collection about 2% have one here.
# MC4R barr agon – activates human MC4R beta-arrestin recruitment | AID 540308 | activation, % at 8.9 µM | U2OS MC4R beta-arrestin complementation, luminescence; percent of melanotan II response, DMSO zero | 360,000 compounds, 0.98% hits | P32245;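 active means activation above a per-plate cutoff, the mean activation of sample wells on that plate plus 3 SD, cut at about 8% in these data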
# Target sequence (P32245 whole entry, looked up): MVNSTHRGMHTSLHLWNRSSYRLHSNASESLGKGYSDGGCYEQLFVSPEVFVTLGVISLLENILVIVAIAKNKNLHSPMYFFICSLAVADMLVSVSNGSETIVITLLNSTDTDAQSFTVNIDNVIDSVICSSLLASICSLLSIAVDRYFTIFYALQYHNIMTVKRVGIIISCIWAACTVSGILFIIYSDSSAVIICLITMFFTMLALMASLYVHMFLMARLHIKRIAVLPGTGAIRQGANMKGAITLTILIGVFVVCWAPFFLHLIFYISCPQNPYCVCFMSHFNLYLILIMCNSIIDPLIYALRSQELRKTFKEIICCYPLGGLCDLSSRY
# UPR XBP1 act – activators of adaptive arm of unfolded protein response (XBP1); CHO-XBP1 luciferase reporter, IRE1-XBP1 UPR activation, luminescence; percent of tunicamycin response, DMSO as zero; activation, % at 20 µM; 330,000 compounds, 0.33% hits; AID 463104;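 active means versus positive control, 20 µM dose yields 30% or more activation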;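 further: 100% = tunicamycin at 10 µg/mL and 0% = DMSO only wells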
#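 Material: IRE1-XBP1 luciferase reporter CHO line / Quantity: one thousand reporter cells per well / Buffer or medium: F12 with 10% serum / Compound: 20 µM single concentration, DMSO 1% / Times: 6 h treatment, 37 °C / Detection: Steady-Glo luciferase glow luminescence, 10 min after reagent addition / Benchmarks: tunicamycin high, DMSO low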
# MC4R antagonist – blocks human MC4R cAMP signaling; P32245; MC4R-expressing cells, MTII-stimulated cAMP, LANCE TR-FRET; inhibition, % at 6.5 µM; 360,000 compounds, 0.48% hits; AID 540295;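 active means inhibition above its plate's cutoff, the mean of tested wells on that plate plus 3 SD, cut at about 29% in these data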;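 further: 0% = Melanotan II alone and 100% = Melanotan II plus saturating MCL0020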
#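 System: U2OS-MC4R stable cell line; Technique: Eu-cAMP/anti-cAMP TR-FRET, emission 671 nm; Repeats: single well per compound; Also added: Melanotan II; Dosing: one concentration, 6.5 µM nominal; Schedule: 30-min compound, 1-h challenge, 1-h detection, room temperature.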
# Bfl-1 A1 inh – inhibitors of the anti-apoptotic protein A1, read as caspase activation. 330,000 compounds, 0.066% hits. caspase activation, % (no concentration beside the values). MEF A1-2A-BIM cells, Caspase-Glo 3/7 luminescence, 3 h; percent of clofoctol response, vehicle zero;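 active means over half of replicate activation scores above 10%, or exactly half above 10 with the replicate mean above 10; inconclusive means replicate mean below 10 yet half the replicates above 10; inactive means over half of replicates below 10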
# UPR CHOP act – apoptotic UPR (CHOP) activation; CHO-CHOP luciferase reporter, luminescence; percent of tunicamycin response over DMSO baseline; activation, % at 10 µM; 330,000 compounds, 0.34% hits; AID 449763;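 active means at 10 µM dose, activation of 40% or more, normalized to positive control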;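 further: 100% = tunicamycin at 10 µg/mL and 0% = DMSO alone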
#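 assay system = CHO CHOP reporter cells | amount = 500 CHO-CHOP cells per well | buffer or medium = F12 with 10% FBS | incubation = 16-18 h cell attachment, then 6 h compound exposure, 37 °C | detection = luminescence read with Steady-Glo | read-out = percent activation relative to tunicamycin control | controls = tunicamycin high control, DMSO low control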
# UPR CHOP confirm – apoptotic UPR (CHOP) activation, confirmed | CHO-CHOP cells, CHOP-luciferase reporter luminescence; percent of tunicamycin response, DMSO as zero | AID 463112 | shares compounds with UPR CHOP act | 1,000 compounds, 64% hits | activation, % at 10 µM; in the data active means activation above about 33%;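 further: 0% = DMSO wells and 100% = tunicamycin 10 µg/mL wells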
# Numbers without * were called inactive; ? = inconclusive; . = no result shown.
SMILES,MC4R barr agon,UPR XBP1 act,MC4R antagonist,Bfl-1 A1 inh,UPR CHOP act,UPR CHOP confirm
O=C(CCl)Nc1c2c(nn1-c1ccccc1)CSC2,-4,-3,3,2,70*,3
CCOC(=O)C1=C(CCl)NC(=O)NC1c1ccc2c(c1)OCO2 (centres undefined),-1,-5,-10,0,44*,37*
COc1ccc(NS(=O)(=O)c2ccc3ccccc3c2)c2ncccc12,-3,3,1,0,137*,418*
COc1ccc(-c2nc(-c3ccccc3)nc(Cl)c2C#N)cc1,0,72*,0,0,81*,33*
Clc1ccccc1C=NNc1ccccn1,3,.,-2,.,.,.
Cc1cc(-n2c(C)cc(C(=O)CCl)c2C)no1,2,1,-12,0,171*,263*
Cn1c(=NC(=O)CCl)sc2ccccc21,6,-2,12,4,41*,23
CC(O)(c1cccnc1)c1nc(-c2ccc(F)c(Cl)c2)cs1 (centres undefined),-1,.,0,.,.,.
C/C(=N\NC(=O)c1cccc(Br)c1)c1ccccn1,-3,7,14,0,535*,449*
CC(=Cc1ccccc1)C=C1SC(=S)N(CCCC(=O)Nc2ccc(C(=O)O)c(O)c2)C1=O,1,.,23,.,.,.
O=C1/C(=C/c2ccc(N3CCOCC3)o2)SC(=Nc2ccccc2)N1CCc1c[nH]c2ccccc12,5,-10,4,?,110*,36*
Cc1ccc(Nc2nc(-c3ccc(O)c(O)c3)cs2)nc1,.,9,.,.,216*,164*
CC1(Cc2ccccc2Cl)C(=O)Nc2c(Cl)ccc(Cl)c21 (centres undefined),1,.,6,.,.,.
COC(=O)Cc1ccc(NC(=O)c2ccc3c(c2)C(=O)N(Cc2ccco2)C3=O)cc1,5,1,11,0,0,.
CC(C)c1ccc(/C=C/C(=O)n2nnc3ccccc32)cc1,-1,2,3,1,69*,17
Cc1ccc(S(=O)(=O)Nc2ccc3c4c(cccc24)CC3)c(C)c1,0,-2,-4,-2,2,.
Cc1nn(-c2cccc3cccnc23)c(=O)c2ccccc12,1,0,9,0,45*,-1
COc1ccc(C2c3cc(OC)c(OC)cc3CC3C(=O)OCC32)cc1OC (centres undefined),-1,.,17,.,.,.
CC1CN(C(=O)CSc2nc(N)c(NC(=O)c3ccc(C(F)(F)F)cc3)c(=O)[nH]2)CC(C)O1 (centres undefined),0,.,8,.,.,.
COc1ccc(CC2=CC(=O)c3ccccc3C2=O)cc1,-1,-7,2,0,187*,191*
COc1ccc(CNC(=O)COc2ccc(C(=O)c3ccc(F)cc3)cc2)cc1,-2,4,-22,-3,56*,-2
Cc1ccc(S(=O)(=O)Nc2cccc3cccnc23)c([N+](=O)[O-])c1,-6,-4,-2,0,404*,743*
C=CCn1c(O)c(N=NC(=S)Nc2ccccc2C)c2cc(S(=O)(=O)N3CCOCC3)ccc21,-3,3,17,0,45*,31
Cc1noc2ncnc(Sc3ccc(Br)cc3)c12,-1,-11,28,-1,229*,124*
CN(CCOc1ccc(Cl)cc1)C(=O)CNS(=O)(=O)c1ccc(N(C)C)c([N+](=O)[O-])c1,-1,-7,9,.,1,.
CCOC(=O)/C=c1\s/c(=C\c2ccc(-c3ccccc3)cc2)c(=O)n1CC(=O)NCc1ccc2c(c1)OCO2,2,1,-7,1,2,.
COc1ccc(C(N)c2csc(Nc3ccc(C(=O)NCCCO)cn3)n2)cc1 (centres undefined),0,.,4,.,.,.
COc1cc(CNCCc2c[nH]c3ccccc23)ccc1OCc1ccc(F)cc1,9.2*,3,-2,0,1,.
OC[C@@H]1CN(Cc2cccnc2)C[C@H](n2cnc3c(N4CCN(c5ccccc5)CC4)ncnc32)O1,-1,.,13,.,.,.

# Source: PubChem BioAssay (several laboratories)
